Hits are enriched below; roughly 3.3% of the tested compounds scored in any of these assays.
PRMT1 FP inh: inhibitors of human PRMT1; Q99873; recombinant PRMT1, activity-based probe fluorescence polarization; inhibition, % at 2.79 µM; actives 1.3% (n = 370,000);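 active = inhibition above about 21% made by adding two undisclosed values, limit read from the data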
SIAE primary: inhibitors of human sialic acid acetylesterase SIAE | Q9HAT2 | inhibition, % at 9.66 µM | actives 0.69% (n = 370,000) | SIAE FP-Rh probe binding, fluorescence polarization;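 active = inhibition above a cutoff: mean of compounds within the control limits plus 3 SD of those, cut at about 17% in these data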;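 note: 0% = plate median of compound wells and 100% = probe without SIAE protein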
LEDGF integ inh: blocks HIV-1 LEDGF/p75-dependent DNA integration. TR-FRET IN-LEDGF/p75 DNA integration, Eu/Cy5. inhibition, % at 3.7 µM. actives 0.64% (n = 370,000);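 active = inhibition above the screen-wide mean plus 3 SD, cut at about 13% in these data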;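 note: signal is the Cy5 over europium emission ratio at 671 and 618 nm; 0% = plate median of compound wells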
UHRF1 MBD2 ctr: UHRF1 methyl-DNA binding inhibition. actives 0.75% (n = 370,000). AID 687016. inhibition, % at 4.4 µM. UHRF1 binding to methylated oligo, TR-FRET; in the data active = inhibition above about 21%;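 note: UHRF1 SRA domain binding a hemimethylated CpG hairpin DNA probe; 0% = median of test compound wells and 100% = reference inhibitor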
MBD2 inh: inhibitors of human MBD2 binding to methylated oligonucleotide; TR-FRET; inhibition, % at 4.4 µM; actives 0.31% (n = 370,000); AID 686964; in the data active = inhibition above about 13%
TDP2 absorb: TDP2 (human) inhibition, absorbance primary screen. O95551. recombinant TDP2, T5PNP hydrolysis, p-nitrophenol absorbance 415 nm. inhibition, % at 12.8 µM. actives 0.34% (n = 370,000). AID 720702;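 active = inhibition above the mean of all tested compounds plus 3 SD, set per campaign, cut at about 25% in these data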;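 note: 0% = DMSO with enzyme and 100% = buffer with substrate but no TDP2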
Target sequence (O95551 whole entry, looked up): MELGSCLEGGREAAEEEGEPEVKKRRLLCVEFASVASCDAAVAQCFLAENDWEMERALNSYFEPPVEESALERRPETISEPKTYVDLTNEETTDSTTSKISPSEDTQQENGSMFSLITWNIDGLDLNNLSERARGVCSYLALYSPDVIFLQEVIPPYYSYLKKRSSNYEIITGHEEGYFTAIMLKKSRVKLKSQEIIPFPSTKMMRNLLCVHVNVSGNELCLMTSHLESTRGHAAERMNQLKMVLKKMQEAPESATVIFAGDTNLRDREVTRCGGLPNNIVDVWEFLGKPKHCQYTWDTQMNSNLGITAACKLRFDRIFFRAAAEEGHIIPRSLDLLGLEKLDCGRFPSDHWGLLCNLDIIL
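Assay system: recombinant human TDP2 / Reagent: T5PNP substrate at 5 mM, a TopII-DNA adduct mimic / Measured by: epi absorbance from released p-nitrophenol / Evaluation: % inhibition relative to enzyme-containing and enzyme-free wells / Control set: enzyme-free and DMSO wells / Replicates: each compound tested once, singlicate / Schedule: enzyme reaction with compound for 2 h at 37 °C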
SIAE inh conf: human SIAE inhibition, confirmation | shares compounds with SIAE primary | SIAE FP-Rh activity-based probe, fluorescence polarization | inhibition, % at 9.66 µM | actives 13% (n = 2,300) | AID 1117263;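 active = mean inhibition of the replicates above the hit cutoff set in the primary screen, cut at about 17% in these data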;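 note: 0% = SIAE with DMSO and probe and 100% = probe without SIAE; inhibitors lower polarization as more probe stays unbound to SIAE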
* = called active by the depositor; / = no result given.

SMILES | PRMT1 FP inh | SIAE primary | LEDGF integ inh | UHRF1 MBD2 ctr | MBD2 inh | TDP2 absorb | SIAE inh conf
NC(Cc1ccc(O)cc1)C(=O)NN=Cc1ccccc1Cl (stereo not drawn) | -6 | -5 | 3 | -4 | -4 | -1 | /
COC(=O)C[C@H]1CC[C@@H]2[C@@H](COc3ccc(NC(=O)C4CCCCC4)cc3C(=O)N2C)O1 | -2 | -1 | -2 | 0 | -3 | 10 | /
CCN(CC)C(=O)c1ncn2c1C(=O)N[C@H](C)C2 | -3 | -4 | 1 | 0 | -6 | -1 | /
C[N+]1=C(N)NC2=C3CCCCC3n3c(=O)n(-c4ccccc4)c(=O)n3C2C1 (stereo not drawn) | 4 | 1 | -1 | -1 | 3 | 4 | /
O=C(CN1C(=O)CSc2ccc(S(=O)(=O)N3CCCCC3)cc21)NCc1cccnc1 | 0 | 5 | 2 | 4 | 12 | -13 | /
CC(C)(N[C@@H](Cc1ccccc1)C(=O)NCCCc1ccccc1)C(=O)NCc1ccccc1 | 1 | 4 | 0 | 0 | 3 | -6 | /
O=C1/C(=C\c2ccc(O)cc2)SC(=S)N1Cc1ccccc1 | 3 | 2 | 4 | -1 | -1 | -13 | /
COc1ccc(C(NC(C)=O)c2cc(Cl)c3cccnc3c2O)cc1 (stereo not drawn) | -4 | 19* | 1 | -7 | -3 | -9 | 20*
CC(C)c1ccc(C2C3=C(CC(C)(C)CC3=O)NC3=C2C(=O)c2ccccc23)cc1 (stereo not drawn) | 17 | 23* | 0 | -1 | 0 | -1 | 2
Cc1ccc(C(=O)Nc2cccc(C(=O)N3CCOCC3)c2)cc1 | -1 | 26* | -4 | 0 | -3 | -9 | 4
Cn1ccnc1CN1CCC[C@]2(CC[C@H](CCC#N)O2)C1 | -4 | -4 | 1 | -2 | -1 | 13 | /
Nc1nnn(CC(=O)N/N=C/c2cn[nH]c2-c2ccccc2)n1 | 2 | 21* | 4 | 5 | -1 | -23 | 0
O=C(NNS(=O)(=O)c1ccc([N+](=O)[O-])cc1)c1ccc2ccccc2c1O | 1 | 19* | 2 | -1 | -1 | 10 | 2
CC(=O)Nc1ccc(NC(=O)N2CCCCC2)cc1 | 2 | 1 | 2 | 7 | -5 | -13 | /
C=CCN1C(=O)[C@H](CC(=O)N2CCC(c3ccccc3)CC2)[C@@]2(C(=O)OCC)CCCC=C12 | -5 | -2 | 5 | 3 | -2 | -8 | /
CN(C(=O)CSc1nc2sc3c(c2c(=O)n1C)CCC3)C1CCS(=O)(=O)C1 (stereo not drawn) | -1 | 19* | 0 | -1 | 2 | 9 | 0
COc1ccc(NC(=O)CC2SC(=NCC3CCCO3)NC2=O)cc1 (stereo not drawn) | 2 | 17* | -2 | 6 | -1 | 5 | -3
CCOC(=O)C(CNc1ccc(O)cc1)NC(=O)c1ccccc1 (stereo not drawn) | 21 | 91* | 6 | 3 | -3 | 13 | 8
O=C(CCC(=O)N(CC(=O)NC1CCCC1)c1cccc(F)c1)Nc1nccs1 | 1 | 18* | 1 | -2 | -4 | 13 | -2
C[C@@H]1OC(C2CCCCC2)N(C)[C@H]2C[C@H]3c4[nH]c5c(-c6ccc7c(c6)OCO7)cccc5c4CCN3C[C@@H]12 (stereo partly drawn) | 1 | -1 | -1 | 0 | -1 | -8 | /
CC(=O)Nc1ccc(Br)c2ccccc12 | 2 | -6 | -6 | 5 | 3 | 1 | /
Oc1ccc(/C=N/Nc2ccc3ccccc3c2)c(O)c1 | 9 | 21* | -5 | -5 | 3 | 6 | 17
COc1ccc(CCC(=O)Nc2cccc(S(=O)(=O)N3CCOCC3)c2)cc1OC | 3 | -4 | 2 | 3 | -2 | -16 | /
COc1cc(C(=O)NC2CCCCN(C(C)C)C2=O)cc(OC)c1OC (stereo not drawn) | 0 | -9 | 0 | -4 | -7 | 0 | /
O[C@H](COc1ccccc1)CN1CCC(C(O)(c2ccccc2)c2ccccc2)CC1 | -4 | -6 | 7 | 0 | 1 | -15 | /
SMILES | PRMT1 FP inh | SIAE primary | LEDGF integ inh | UHRF1 MBD2 ctr | MBD2 inh | TDP2 absorb | SIAE inh conf
COC(=O)[C@]12C[C@H](CC(=O)NCC3CCCCC3)C(=O)N(Cc3ccccc3)C1=C[C@H](C(C)C)O[C@@H]2C1CC1 | -5 | 0 | 10 | 2 | -5 | -5 | /
COCc1cc(=O)[nH]c2cc(NC(=O)C(C)(C)CCl)c(C)cc12 | -1 | 97* | 0 | 5 | 0 | -4 | 0
O=C(OCC#CCSc1nnc(-c2cccc3ccccc23)o1)c1cccc(C(F)(F)F)c1 | 0 | 2 | 4 | 4 | 1 | -1 | /
COC(=O)c1ccccc1NC(=O)NCc1cccnc1 | 8 | -3 | 1 | 4 | 7 | -3 | /
CCNc1ccccc1CP(=O)(c1ccccc1)c1ccccc1O (stereo not drawn) | 75* | 35* | 8 | -1 | -4 | -11 | 12
COc1nc(OC)nc(N2CCC(C(=O)NCc3ccccc3OC)CC2)n1 | -6 | 8 | 3 | 6 | 1 | -11 | /
COC(=O)Nc1ncc(CN2CCc3ccccc3C2)s1 | 2 | 78* | 0 | 5 | -2 | 3 | -7
CCOc1ccc(N(CC(=O)Nc2c(C)n(C)n(-c3ccccc3)c2=O)S(=O)(=O)c2cc(OC)ccc2OC)cc1 | 3 | -6 | -5 | 3 | 4 | -6 | /
COc1cc(OC)cc(C(=O)NC2CCSC2=O)c1 (stereo not drawn) | 3 | -8 | 0 | 0 | 1 | 3 | /
Cc1ccc(CN2CCCCC(NC(=O)c3ccc(C)cc3)C2=O)cc1 (stereo not drawn) | 3 | 3 | -2 | 2 | -2 | -5 | /
COc1ccc(C(=O)Nc2cc(OC)c(NC(=O)Nc3ccccc3)cc2OC)cc1 | 1 | 23* | -2 | 0 | 1 | 4 | 9
O=S(=O)(c1ccc2ccccc2c1)N1CCOCC1 | -5 | 3 | 2 | -3 | -3 | 5 | /
O=C1CCCC(O)=C1N=Nc1cccc(C(=O)O)c1 | 2 | 21* | 5 | 21* | 1 | -9 | 5
CN(C)CCCN(C(=O)c1ccc(S(=O)(=O)N(C)Cc2ccccc2)cc1)c1nc2cc3c(cc2s1)OCO3 | -1 | 22* | 2 | -1 | 2 | 4 | 15
Cc1ccc(-c2nnc(Nc3ccc(C(=O)N(C)C)cc3)c3ccccc23)cc1S(=O)(=O)NCC1CCCO1 (stereo not drawn) | 1 | 21* | 0 | 1 | 2 | 4 | -5
O=C(CSc1nnc(-c2ccc(F)cc2)o1)N1CCCC1 | -1 | 21* | 3 | 2 | -3 | 1 | -4
CCNC(=O)N(C)[C@H]1C[C@H]2c3[nH]c4c(-c5cccc(C)c5)cccc4c3CCN2C(=O)[C@H]1[C@H](C)O | -1 | 2 | -1 | 2 | 2 | -4 | /

Screening data: PubChem, The Scripps Research Institute Molecular Screening Center
